Laboratory results reported in ChEMBL document CHEMBL4428071 (J Med Chem, 2016).
Active and inactive are the calls of the source. No cut-off for these calls is given here.

Experiments:
[1] = system: Mast/stem cell growth factor receptor Kit (Homo sapiens), P10721 [T670I]; assay: Inhibition of TEL-fused cKIT T670I mutant (unknown origin) expressed in mouse BA/F3 cells assessed as cell growth inhibition after 72 hrs by cell titer-glo assay; assay type: cell-based
Procedure, shortened: (§1)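 Cells seeded at 3000 per well and exposed to serial compound dilutions for 72 h. Viability read by CellTiter-Glo luminescence and normalised to DMSO controls; mean of three independent measurements. BaF3 lines kept IL-3-free in RPMI 1640/10% FBS after retroviral transduction and puromycin selection. GIST lines grown in DMEM/10% FBS.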

[2] = Cytotoxicity mouse BA/F3 cells assessed as cell growth inhibition after 72 hrs by cell titer-glo assay; assay type: cell-based, BaF3; procedure, shortened: as §1
[3] = molecular target: T1, Mast/stem cell growth factor receptor Kit (Homo sapiens, UniProt P10721); assay: Inhibition of TEL-fused cKIT (unknown origin) expressed in mouse BA/F3 cells assessed as cell growth inhibition after 72 hrs by cell titer-glo assay; assay type: cell-based
T1 sequence (P10721 whole entry, the tested form may be a part): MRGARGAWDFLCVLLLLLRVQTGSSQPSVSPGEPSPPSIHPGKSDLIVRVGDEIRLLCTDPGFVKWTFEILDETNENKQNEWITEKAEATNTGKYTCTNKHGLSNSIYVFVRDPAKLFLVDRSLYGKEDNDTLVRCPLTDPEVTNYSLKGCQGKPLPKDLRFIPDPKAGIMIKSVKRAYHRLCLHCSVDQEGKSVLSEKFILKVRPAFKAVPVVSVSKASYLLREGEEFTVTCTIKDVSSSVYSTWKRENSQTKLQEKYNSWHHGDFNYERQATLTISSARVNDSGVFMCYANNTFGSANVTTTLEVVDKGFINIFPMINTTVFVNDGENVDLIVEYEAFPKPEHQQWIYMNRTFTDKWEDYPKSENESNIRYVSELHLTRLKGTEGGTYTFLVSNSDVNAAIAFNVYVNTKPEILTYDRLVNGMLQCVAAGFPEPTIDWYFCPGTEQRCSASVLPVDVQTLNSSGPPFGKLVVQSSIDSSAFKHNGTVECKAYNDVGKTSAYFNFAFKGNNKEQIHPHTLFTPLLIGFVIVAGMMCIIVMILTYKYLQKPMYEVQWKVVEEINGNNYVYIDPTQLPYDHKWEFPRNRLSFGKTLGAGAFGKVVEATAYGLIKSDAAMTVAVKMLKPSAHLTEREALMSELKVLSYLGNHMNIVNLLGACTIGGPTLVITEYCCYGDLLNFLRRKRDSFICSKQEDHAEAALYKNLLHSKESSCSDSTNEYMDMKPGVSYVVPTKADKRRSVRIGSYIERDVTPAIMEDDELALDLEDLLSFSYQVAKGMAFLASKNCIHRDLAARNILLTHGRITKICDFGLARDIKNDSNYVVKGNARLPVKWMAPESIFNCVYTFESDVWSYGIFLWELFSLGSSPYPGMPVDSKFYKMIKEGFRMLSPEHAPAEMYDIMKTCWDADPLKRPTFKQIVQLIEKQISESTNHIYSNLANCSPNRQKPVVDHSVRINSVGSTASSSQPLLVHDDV

[4] = molecular target: T1, Mast/stem cell growth factor receptor Kit; assay: Inhibition of wild type cKIT in human GIST-T1 cells assessed as cell growth inhibition after 72 hrs by cell titer-glo assay; assay type: cell-based
Procedure, shortened: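 GIST-T1 cells (cKIT wt) grown in DMEM with 10% FBS and 1% penicillin/streptomycin at 37 °C, 5% CO2. Viability read by CellTiter-Glo luminescence and normalized to DMSO controls. GI50 taken from the mean of three independent measurements.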

[5] = system: Mast/stem cell growth factor receptor Kit (Homo sapiens), P10721 [D816V]; assay: Inhibition of TEL-fused cKIT D816V mutant (unknown origin) expressed in mouse BA/F3 cells assessed as cell growth inhibition after 72 hrs by cell titer-glo assay; assay type: cell-based; procedure, shortened: as §1
Chain of Mast/stem cell growth factor receptor Kit (Homo sapiens), P10721 [D816V] (P10721 whole entry D816V, the tested form may be a part): as the sequence (P10721 whole entry, the tested form may be a part) above, with D816V counted along it

[6] = system: Mast/stem cell growth factor receptor Kit (Homo sapiens), P10721 [V559D,T670I]; assay: Inhibition of TEL-fused cKIT T670I/V559D double mutant (unknown origin) expressed in mouse BA/F3 cells assessed as cell growth inhibition after 72 hrs by cell titer-glo assay; assay type: cell-based; procedure, shortened: as §1
Chain of Mast/stem cell growth factor receptor Kit (Homo sapiens), P10721 [V559D,T670I] (P10721 whole entry V559D/T670I, the tested form may be a part): as the sequence (P10721 whole entry, the tested form may be a part) above, with V559D, T670I counted along it

[7] = system: Mast/stem cell growth factor receptor Kit (Homo sapiens), P10721 [V559D,V654A]; assay: Inhibition of TEL-fused cKIT V559D/V654A double mutant (unknown origin) expressed in mouse BA/F3 cells assessed as cell growth inhibition after 72 hrs by cell titer-glo assay; assay type: cell-based; procedure, shortened: as §1
Chain of Mast/stem cell growth factor receptor Kit (Homo sapiens), P10721 [V559D,V654A] (P10721 whole entry V559D/V654A, the tested form may be a part): as the sequence (P10721 whole entry, the tested form may be a part) above, with V559D, V654A counted along it

Homo sapiens = organism: Homo sapiens; assay: Inhibition of TEL-fused cKIT L567P mutant (unknown origin) expressed in mouse BA/F3 cells assessed as cell growth inhibition after 72 hrs by cell titer-glo assay; assay type: cell-based; procedure, shortened: as §1
[8] = system: Mast/stem cell growth factor receptor Kit (Homo sapiens), P10721 [V654A]; assay: Inhibition of TEL-fused cKIT V654A mutant (unknown origin) expressed in mouse BA/F3 cells assessed as cell growth inhibition after 72 hrs by cell titer-glo assay; assay type: cell-based; procedure, shortened: as §1
Chain of Mast/stem cell growth factor receptor Kit (Homo sapiens), P10721 [V654A] (P10721 whole entry V654A, the tested form may be a part): as the sequence (P10721 whole entry, the tested form may be a part) above, with V654A counted along it

[9] = system: Mast/stem cell growth factor receptor Kit (Homo sapiens), P10721 [T670I]; conditions: 1 uM
[10] = system: Mast/stem cell growth factor receptor Kit (Homo sapiens), P10721 [T670I]; conditions: 1 uM; remark: listed apart in the source
[11] = system: Mast/stem cell growth factor receptor Kit (Homo sapiens), P10721 [T670I]; conditions: 1 uM; remark: listed apart in the source
[12] = system: Mast/stem cell growth factor receptor Kit (Homo sapiens), P10721 [T670I]; assay: Inhibition of […] cKIT T670I mutant in human GIST-5R cells assessed as cell growth inhibition after 72 hrs by cell titer-glo assay; assay type: cell-based
[13] = system: Mast/stem cell growth factor receptor Kit (Homo sapiens), P10721 [T670I]; conditions: 1 uM; remark: listed apart in the source
[14] = system: Mast/stem cell growth factor receptor Kit (Homo sapiens), P10721 [N822K]; assay: Inhibition of TEL-fused cKIT N822K mutant (unknown origin) expressed in mouse BA/F3 cells assessed as cell growth inhibition after 72 hrs by cell titer-glo assay; assay type: cell-based; procedure, shortened: as §1
Chain of Mast/stem cell growth factor receptor Kit (Homo sapiens), P10721 [N822K] (P10721 whole entry N822K, the tested form may be a part): as the sequence (P10721 whole entry, the tested form may be a part) above, with N822K counted along it

[15] = system: Mast/stem cell growth factor receptor Kit (Homo sapiens), P10721 [T670I]; conditions: 1 uM; remark: listed apart in the source
[16] = system: Mast/stem cell growth factor receptor Kit (Homo sapiens), P10721 [T670I]; conditions: 1 uM; remark: listed apart in the source

Chain of Mast/stem cell growth factor receptor Kit (Homo sapiens), P10721 [T670I] (P10721 whole entry T670I, the tested form may be a part): as the sequence (P10721 whole entry, the tested form may be a part) above, with T670I counted along it

| GI50 [1] [nM] | GI50 [3] [nM] | SMILES | GI50 at 72 h [2] [nM] | other results |
| --- | --- | --- | --- | --- |
| 83 | 87 | COc1cc2nccc(Oc3cccc(NC(=O)Nc4ccc(N5CCC(NC(=O)C6CCOCC6)CC5)c(C(F)(F)F)c4)c3)c2cc1OC | 2900 |  |
| 581 | 130 | COc1cc2nccc(Oc3cccc(NC(=O)Nc4ccc(N5CCC(NC(=O)CN)CC5)c(C(F)(F)F)c4)c3)c2cc1OC | 5000 |  |
| > 10000 | 340 | CCC(=O)Nc1ccc(N2CCC(NC(=O)Nc3cccc(Oc4ccnc5cc(OC)c(OC)cc45)c3)CC2)c(C(F)(F)F)c1 | > 10000 |  |
| 37 | 120 | COc1cc2nccc(Oc3cccc(NC(=O)Nc4ccc(N5CCC(NC(=O)CN6CCCCC6)CC5)c(C(F)(F)F)c4)c3)c2cc1OC | 480 |  |
| 71 | 120 | CCC(=O)NC1CCN(c2ccc(NC(=O)Nc3cccc(Oc4ccnc5cc(OC)c(OC)cc45)c3)cc2C(F)(F)F)CC1 | 1500 |  |
| 480 | 120 | COc1cc2nccc(Oc3cccc(NC(=O)Nc4ccc(N5CCC(NC(=O)C(C)N)CC5)c(C(F)(F)F)c4)c3)c2cc1OC (single isomer, unassigned) | 3000 |  |
| 200 | 330 | COc1cc2nccc(Oc3cccc(NC(=O)Nc4ccc(N5CCC(NC(=O)CN6CCCC(C)C6)CC5)c(C(F)(F)F)c4)c3)c2cc1OC (configuration not stated) | 870 |  |
| 5 |  | CCN(CC)CCNC(=O)c1c(C)[nH]c(/C=C2\C(=O)Nc3ccc(F)cc32)c1C [SUNITINIB] | 1600 | GI50 [4]: 5 nM; GI50 [5]: 420 nM; GI50 [6]: 7 nM; GI50 [7]: 6 nM; GI50 (Homo sapiens): 3 nM; GI50 [8]: 6 nM |
| 230 | 59 | COc1cc2nccc(Oc3cccc(NC(=O)Nc4ccc(N5CCC(NC(=O)C6CCN(C(C)=O)CC6)CC5)c(C(F)(F)F)c4)c3)c2cc1OC | 3400 |  |
| 260 | 440 | COc1cc2nccc(Oc3cccc(NC(=O)Nc4ccc(N5CCC(NC(=O)CCN6CCCCC6)CC5)c(C(F)(F)F)c4)c3)c2cc1OC | 7600 |  |
| 321 | 20 | COc1cc2nccc(Oc3cccc(NC(=O)Nc4ccc(N5CCC(NC(=O)c6cccnc6)CC5)c(C(F)(F)F)c4)c3)c2cc1OC | 7000 |  |
| 59 | 42 | COc1cc2nccc(Oc3cccc(NC(=O)Nc4ccc(N5CCC(NC(=O)CCN6CCOCC6)CC5)c(C(F)(F)F)c4)c3)c2cc1OC | 3600 |  |
| 330 | 34 | CCS(=O)(=O)NC1CCN(c2ccc(NC(=O)Nc3cccc(Oc4ccnc5cc(OC)c(OC)cc45)c3)cc2C(F)(F)F)CC1 | 6200 |  |
| 46 | 110 | COc1cc2nccc(Oc3cccc(NC(=O)Nc4ccc(N5CCC(NC(C)=O)CC5)c(C(F)(F)F)c4)c3)c2cc1OC | 7100 |  |
| 920 | 280 | CCC(=O)NC1CCCN(c2ccc(NC(=O)Nc3cccc(Oc4ccnc5cc(OC)c(OC)cc45)c3)cc2C(F)(F)F)C1 (configuration not stated) | 1310 |  |
| 950 | 59 | CCCS(=O)(=O)NC1CCN(c2ccc(NC(=O)Nc3cccc(Oc4ccnc5cc(OC)c(OC)cc45)c3)cc2C(F)(F)F)CC1 | 4230 |  |

| GI50 [1] [nM] | GI50 [3] [nM] | SMILES | GI50 at 72 h [2] [nM] | other results |
| --- | --- | --- | --- | --- |
| > 10000 | > 10000 | CCC(=O)NC1CCN(c2ccc(NC(=O)C3(C(=O)Nc4cccc(Oc5ccnc6cc(OC)c(OC)cc56)c4)CC3)cc2C(F)(F)F)CC1 | > 10000 |  |
| 9600 |  | Cc1ccc(NC(=O)c2ccc(CN3CCN(C)CC3)cc2)cc1Nc1nccc(-c2cccnc2)n1 [IMATINIB] | > 10000 | inhibition [9]: inactive; inhibition [10]: inactive; inhibition [11]: inactive; GI50 [12]: 8.3 µM; GI50 [5]: > 10000 nM; GI50 [7]: 700 nM; GI50 (Homo sapiens): 10 nM; inhibition [13]: inactive; GI50 [14]: 360 nM; GI50 [8]: 700 nM; inhibition [15]: inactive; inhibition [16]: inactive |
| 120 | 130 | COc1cc2nccc(Oc3cccc(NC(=O)Nc4ccc(N5CCC(NC(=O)C6CCN(C(=O)C7CC7)CC6)CC5)c(C(F)(F)F)c4)c3)c2cc1OC | 800 |  |
| 3800 | 3900 | COc1cc2nccc(Oc3cccc(NC(=O)Nc4ccc(N5CCC(NS(C)(=O)=O)CC5)c(C(F)(F)F)c4)c3)c2cc1OC | > 10000 |  |
| 53 | 38 | COc1cc2nccc(Oc3cccc(NC(=O)Nc4ccc(N5CCC(NC(=O)CN(C)C)CC5)c(C(F)(F)F)c4)c3)c2cc1OC | 2900 |  |
| 340 | 430 | COc1cc2nccc(Oc3cccc(NC(=O)Nc4ccc(N5CCC(NC(=O)CC(C)(C)C)CC5)c(C(F)(F)F)c4)c3)c2cc1OC | > 10000 |  |
| > 10000 | > 10000 | CCC(=O)NC1CCN(c2ccc(NC(=O)Nc3cccc(Oc4ccnc5cc(OC)c(OC)cc45)c3)cc2)CC1 | > 10000 |  |
| 81 | 160 | COc1cc2nccc(Oc3cccc(NC(=O)Nc4ccc(N5CCC(NC(=O)C6CCN(C)CC6)CC5)c(C(F)(F)F)c4)c3)c2cc1OC | 1700 |  |
| 650 | 460 | COc1cc2nccc(Oc3cccc(NC(=O)Nc4ccc(N5CCC(NC(=O)C6CCNC(C)C6)CC5)c(C(F)(F)F)c4)c3)c2cc1OC (configuration not stated) | 4000 |  |
| 460 | 250 | COc1cc2nccc(Oc3cccc(NC(=O)Nc4ccc(N5CCC(CNC(=O)CCC6CCCCN6C)CC5)c(C(F)(F)F)c4)c3)c2cc1OC (configuration not stated) | 4400 |  |
| 200 | 190 | COc1cc2nccc(Oc3cccc(NC(=O)Nc4ccc(N5CCC(NC(=O)CCC6CCCCN6C)CC5)c(C(F)(F)F)c4)c3)c2cc1OC (configuration not stated) | 1200 |  |
| 760 | 760 | COc1cc2nccc(Oc3cccc(NC(=O)Nc4ccc(N5CCC(NC(=O)C6=CCCCC6)CC5)c(C(F)(F)F)c4)c3)c2cc1OC | 1100 |  |
| 170 | 130 | COc1cc2nccc(Oc3cccc(NC(=O)Nc4ccc(N5CCC(NC(=O)C6CCCN(C(=O)OC(C)(C)C)C6)CC5)c(C(F)(F)F)c4)c3)c2cc1OC (configuration not stated) | 510 |  |
| 87 | 39 | CCN1CCC(C(=O)NC2CCN(c3ccc(NC(=O)Nc4cccc(Oc5ccnc6cc(OC)c(OC)cc56)c4)cc3C(F)(F)F)CC2)CC1 | 1300 |  |
| 63 | 140 | COc1cc2nccc(Oc3cccc(NC(=O)Nc4ccc(N5CCC(NS(=O)(=O)C6CC6)CC5)c(C(F)(F)F)c4)c3)c2cc1OC | 1900 |  |
| 2700 | 400 | CCC(=O)NC1CCN(c2ccc(C(=O)Nc3cccc(Oc4ccnc5cc(OC)c(OC)cc45)c3)cc2C(F)(F)F)CC1 | > 10000 |  |
